# Measured values taken from ChEMBL document CHEMBL4715934, “Discovery of Imidazopyridines as Potent Inhibitors of Indoleamine 2,3-Dioxygenase 1 for Cancer Immunotherapy” (ACS Med Chem Lett, 2021).
# How the values were obtained:
# [1] = Metabolic stability in mouse liver microsomes assessed as parent compound remaining at 0.5 uM after 10 mins; format: ADME, Microsome; conditions: read-out: Stabilty
# In short: (§1)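 Parent compound at 0.5 μM incubated 10 min with 1 mg/mL human, mouse or rat liver microsomes; fraction of parent remaining reported; average of N = 2 unless noted.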
# [2] = target: T1, Indoleamine 2,3-dioxygenase 1 (Homo sapiens, UniProt P14902); assay: Inhibition of IDO1 in recombinant IFN-gamma induced human HeLa cells incubated for 18 hrs by fluorescence microplate reader assay
# T1 sequence (P14902 whole entry): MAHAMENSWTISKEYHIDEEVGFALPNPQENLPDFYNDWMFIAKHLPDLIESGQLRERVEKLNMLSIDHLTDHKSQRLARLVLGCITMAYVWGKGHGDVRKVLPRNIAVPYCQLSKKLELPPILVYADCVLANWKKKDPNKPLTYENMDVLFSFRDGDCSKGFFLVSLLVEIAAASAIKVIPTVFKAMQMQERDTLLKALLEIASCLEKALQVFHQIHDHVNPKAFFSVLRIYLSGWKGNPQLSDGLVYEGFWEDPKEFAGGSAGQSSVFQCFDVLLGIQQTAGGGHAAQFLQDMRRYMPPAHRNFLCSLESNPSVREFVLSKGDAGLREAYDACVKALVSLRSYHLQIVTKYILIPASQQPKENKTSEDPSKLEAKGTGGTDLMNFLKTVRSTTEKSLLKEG
# In short: (§2)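 HeLa (human) or M109 (murine) cells induced with IFNγ to express IDO1, then cellular IDO1 activity measured; values are the average of N = 2 unless noted.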
# [3] = target: Indoleamine 2,3-dioxygenase 1 (Mus musculus, UniProt P28776); assay: Inhibition of IDO1 in recombinant IFN-gamma induced mouse M109 cells incubated for 18 hrs by fluorescence microplate reader assay; format: cell-based; in short: as §2
# Indoleamine 2,3-dioxygenase 1 (Mus musculus, UniProt P28776), sequence (P28776 whole entry): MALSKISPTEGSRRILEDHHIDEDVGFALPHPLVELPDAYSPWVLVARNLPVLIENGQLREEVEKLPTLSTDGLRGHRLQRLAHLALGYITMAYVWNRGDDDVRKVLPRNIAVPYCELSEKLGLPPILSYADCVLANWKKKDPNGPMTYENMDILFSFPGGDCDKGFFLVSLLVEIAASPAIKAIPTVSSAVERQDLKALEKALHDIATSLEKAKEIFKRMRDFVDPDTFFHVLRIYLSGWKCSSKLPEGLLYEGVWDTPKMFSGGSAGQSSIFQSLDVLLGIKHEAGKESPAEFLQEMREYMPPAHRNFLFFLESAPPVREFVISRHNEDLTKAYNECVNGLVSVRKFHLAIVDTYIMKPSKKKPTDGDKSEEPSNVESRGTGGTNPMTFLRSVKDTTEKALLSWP
# [4] = Metabolic stability in rat liver microsomes assessed as parent compound remaining at 0.5 uM after 10 mins; format: ADME, Microsome; conditions: read-out: Stabilty; in short: as §1
# [5] = Metabolic stability in human liver microsomes assessed as parent compound remaining at 0.5 uM after 10 mins; format: ADME, Microsome; conditions: read-out: Stabilty; in short: as §1
# [6] = target: T1, Indoleamine 2,3-dioxygenase 1; assay: Inhibition of IDO1 in IFN-gamma/LPS induced human whole blood assessed as tryptophan/kynurenine level measured after 18 hrs by RapidFire mass spectrometry; format: tissue-based
# [7] = Metabolic stability assessed as rat CYP-mediated metabolism by measuring half life; format: ADME
# [8] = Metabolic stability assessed as human CYP-mediated metabolism by measuring half life; format: ADME
# Cytochrome P450 2C19 = Cytochrome P450 2C19 (Homo sapiens, UniProt P33261); assay: Inhibition of recombinant human CYP2C19; format: ADME
# Cytochrome P450 2C19, sequence (P33261 whole entry): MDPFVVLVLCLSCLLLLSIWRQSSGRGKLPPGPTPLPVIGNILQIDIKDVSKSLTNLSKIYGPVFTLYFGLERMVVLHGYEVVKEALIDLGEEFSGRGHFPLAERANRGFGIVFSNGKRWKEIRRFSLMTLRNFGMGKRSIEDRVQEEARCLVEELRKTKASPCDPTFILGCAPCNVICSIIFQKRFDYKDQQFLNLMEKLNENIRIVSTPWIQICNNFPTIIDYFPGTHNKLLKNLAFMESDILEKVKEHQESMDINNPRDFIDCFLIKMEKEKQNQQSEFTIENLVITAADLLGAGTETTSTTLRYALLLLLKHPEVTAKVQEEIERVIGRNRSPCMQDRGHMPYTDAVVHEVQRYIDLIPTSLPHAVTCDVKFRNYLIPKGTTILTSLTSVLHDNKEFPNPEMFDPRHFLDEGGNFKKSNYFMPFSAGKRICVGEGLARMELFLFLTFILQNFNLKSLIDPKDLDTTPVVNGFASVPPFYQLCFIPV
# Cytochrome P450 2C9 = Cytochrome P450 2C9 (Homo sapiens, UniProt P11712); assay: Inhibition of recombinant human CYP2C9; format: ADME
# Cytochrome P450 2C9, sequence (P11712 whole entry): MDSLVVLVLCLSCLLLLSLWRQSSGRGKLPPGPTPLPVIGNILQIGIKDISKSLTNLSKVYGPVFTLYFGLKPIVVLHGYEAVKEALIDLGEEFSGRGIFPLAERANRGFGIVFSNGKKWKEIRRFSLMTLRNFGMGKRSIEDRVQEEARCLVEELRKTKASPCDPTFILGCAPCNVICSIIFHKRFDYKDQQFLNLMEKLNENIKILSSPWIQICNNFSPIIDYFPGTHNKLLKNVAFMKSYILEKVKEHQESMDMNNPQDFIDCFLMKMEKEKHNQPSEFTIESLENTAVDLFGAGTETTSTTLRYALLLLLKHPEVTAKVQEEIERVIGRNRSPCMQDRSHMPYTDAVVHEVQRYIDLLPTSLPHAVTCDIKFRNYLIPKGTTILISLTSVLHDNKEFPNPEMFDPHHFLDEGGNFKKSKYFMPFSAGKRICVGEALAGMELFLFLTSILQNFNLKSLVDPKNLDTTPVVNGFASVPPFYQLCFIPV
# [9] = Permeability at pH 7.4 by PAMPA; format: ADME; conditions: read-out: permeability
# [10] = Metabolic stability assessed as rat UGT -mediated metabolism by measuring half life; format: ADME
# Cytochrome P450 2D6 = Cytochrome P450 2D6 (Homo sapiens, UniProt P10635); assay: Inhibition of recombinant human CYP2D6; format: ADME
# Cytochrome P450 2D6, sequence (P10635 whole entry): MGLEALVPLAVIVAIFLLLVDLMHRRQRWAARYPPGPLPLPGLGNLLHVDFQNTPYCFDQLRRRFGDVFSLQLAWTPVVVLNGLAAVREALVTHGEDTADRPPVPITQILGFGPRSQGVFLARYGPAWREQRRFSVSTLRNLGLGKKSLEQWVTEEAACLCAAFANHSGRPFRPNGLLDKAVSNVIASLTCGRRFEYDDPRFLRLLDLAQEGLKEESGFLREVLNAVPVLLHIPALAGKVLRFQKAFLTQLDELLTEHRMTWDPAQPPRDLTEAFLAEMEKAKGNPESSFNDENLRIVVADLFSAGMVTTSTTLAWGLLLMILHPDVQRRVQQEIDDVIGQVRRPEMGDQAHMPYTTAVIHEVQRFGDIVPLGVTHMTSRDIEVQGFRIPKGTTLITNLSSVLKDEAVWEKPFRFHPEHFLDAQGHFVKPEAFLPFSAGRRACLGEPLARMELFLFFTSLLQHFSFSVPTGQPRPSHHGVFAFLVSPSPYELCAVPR
# Cytochrome P450 3A4 = Cytochrome P450 3A4 (Homo sapiens, UniProt P08684); assay: Inhibition of recombinant human CYP3A4; format: ADME
# Cytochrome P450 3A4, sequence (P08684 whole entry): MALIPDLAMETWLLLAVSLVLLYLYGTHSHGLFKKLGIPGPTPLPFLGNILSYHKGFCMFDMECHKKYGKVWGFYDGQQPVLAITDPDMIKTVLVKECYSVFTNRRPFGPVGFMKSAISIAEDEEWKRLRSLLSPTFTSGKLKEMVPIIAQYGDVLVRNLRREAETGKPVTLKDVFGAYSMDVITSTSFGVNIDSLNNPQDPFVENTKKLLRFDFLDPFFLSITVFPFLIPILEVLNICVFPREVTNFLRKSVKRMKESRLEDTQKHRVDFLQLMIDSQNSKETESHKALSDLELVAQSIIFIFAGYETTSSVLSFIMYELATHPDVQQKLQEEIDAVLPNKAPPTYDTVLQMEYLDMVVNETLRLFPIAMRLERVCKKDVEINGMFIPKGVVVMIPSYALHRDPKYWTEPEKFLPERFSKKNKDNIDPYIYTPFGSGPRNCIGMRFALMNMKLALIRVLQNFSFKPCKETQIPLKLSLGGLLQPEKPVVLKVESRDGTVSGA
# [11] = Permeability across apical to basolateral side in human Caco2 cells; format: ADME, cell-based; conditions: Caco-2, read-out: permeability
# [12] = Metabolic stability assessed as dog CYP-mediated metabolism by measuring half life; format: ADME, Canis lupus familiaris
# [13] = Metabolic stability assessed as cynomolgus monkey UGT -mediated metabolism by measuring half life; format: ADME, Macaca fascicularis
# [14] = Metabolic stability assessed as mouse UGT -mediated metabolism by measuring half life; format: ADME
# Cytochrome P450 2C8 = target: T2, Cytochrome P450 2C8 (Homo sapiens, UniProt P10632); assay: Inhibition of recombinant human CYP2C8; format: ADME
# T2 sequence (P10632 whole entry): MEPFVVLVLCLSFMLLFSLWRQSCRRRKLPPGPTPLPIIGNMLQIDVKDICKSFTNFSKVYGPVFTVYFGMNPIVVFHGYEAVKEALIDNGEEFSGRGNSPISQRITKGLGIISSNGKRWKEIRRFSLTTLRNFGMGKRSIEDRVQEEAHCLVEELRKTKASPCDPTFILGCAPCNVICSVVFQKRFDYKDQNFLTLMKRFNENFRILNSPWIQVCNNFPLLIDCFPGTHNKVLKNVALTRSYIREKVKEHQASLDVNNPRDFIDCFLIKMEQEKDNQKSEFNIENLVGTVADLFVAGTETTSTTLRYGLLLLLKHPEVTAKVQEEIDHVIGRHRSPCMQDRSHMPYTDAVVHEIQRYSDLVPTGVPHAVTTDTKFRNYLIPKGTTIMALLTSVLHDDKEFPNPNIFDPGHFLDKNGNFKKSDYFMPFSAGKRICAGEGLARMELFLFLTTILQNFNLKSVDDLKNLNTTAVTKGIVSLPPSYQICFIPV
# [15] = Metabolic stability assessed as cynomolgus monkey CYP-mediated metabolism by measuring half life; format: ADME, Macaca fascicularis
# [16] = AUC (0 to 24 hrs) in mouse xenografted with human SKOV3 cells assessed in tumor at 20 mg/kg, po qd for 5 days measured upto 24 hrs after dosing; format: ADME, organism-based; parameters: route oral, dose 20 mg/kg, time 5 day
# In short: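 nu/nu nude mice carrying SKOV3 tumors grown 2 weeks; dosed QD for 5 days starting day 14. On day 18, tumor sampled at 2, 6 and 24 h for drug level and kynurenine. […] Kyn reduction measured at steady state after the 5th dose, taken as area under the Kyn concentration–time curve 0–24 h versus vehicle control.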
# [17] = Permeability at pH 5.5 by PAMPA; format: ADME; conditions: read-out: permeability
# [18] = Metabolic stability assessed as human UGT-mediated metabolism by measuring half life; format: ADME
# Cytochrome P450 1A2 = target: T3, Cytochrome P450 1A2 (Homo sapiens, UniProt P05177); assay: Inhibition of recombinant human CYP1A2; format: ADME
# T3 sequence (P05177 whole entry): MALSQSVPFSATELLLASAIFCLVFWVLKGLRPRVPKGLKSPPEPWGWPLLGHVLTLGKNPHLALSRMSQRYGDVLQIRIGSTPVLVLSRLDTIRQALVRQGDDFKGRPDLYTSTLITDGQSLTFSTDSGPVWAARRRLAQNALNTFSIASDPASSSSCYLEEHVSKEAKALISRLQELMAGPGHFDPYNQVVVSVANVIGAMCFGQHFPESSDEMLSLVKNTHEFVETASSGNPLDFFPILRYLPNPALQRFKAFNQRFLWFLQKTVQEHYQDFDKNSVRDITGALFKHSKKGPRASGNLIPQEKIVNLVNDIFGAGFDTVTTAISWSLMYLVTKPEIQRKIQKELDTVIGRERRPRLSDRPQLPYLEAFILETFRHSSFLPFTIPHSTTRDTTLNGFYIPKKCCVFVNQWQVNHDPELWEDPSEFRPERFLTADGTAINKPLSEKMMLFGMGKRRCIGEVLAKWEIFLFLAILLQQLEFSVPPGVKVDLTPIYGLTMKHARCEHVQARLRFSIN
# [19] = Permeability across basolateral to apical side in human Caco2 cells; format: ADME, cell-based; conditions: Caco-2, read-out: permeability
# [20] = Metabolic stability assessed as mouse CYP-mediated metabolism by measuring half life; format: ADME
# [21] = Metabolic stability assessed as dog UGT -mediated metabolism by measuring half life; format: ADME, Canis lupus familiaris
smiles,measurement,setting,value
CCC(Nc1nnc(-c2ccc(OC)cc2)o1)[C@H]1CC[C@@H](c2ccnc3ccc(F)cc32)CC1 (stereo partly specified),"remaining at 10 min, 0.5 µM",[1],31%
same,IC50,[2],6 nM
same,IC50,[3],31 nM
same,"remaining at 10 min, 0.5 µM",[4],45%
same,"remaining at 10 min, 0.5 µM",[5],66%
same,IC50,[6],16 nM
C[C@@H](c1nc2ccc(F)cc2[nH]1)[C@H]1CC[C@@H](c2ccnc3ccc(F)cc32)CC1,"remaining at 10 min, 0.5 µM",[1],5%
same,IC50,[2],3 nM
same,IC50,[3],22 nM
same,"remaining at 10 min, 0.5 µM",[4],0%
same,"remaining at 10 min, 0.5 µM",[5],42%
CCC(c1nc2ccc(Cl)cc2[nH]1)[C@H]1CC[C@H](Oc2ccnc3ccccc23)CC1 (stereo partly specified),"remaining at 10 min, 0.5 µM",[1],82%
same,IC50,[2],7 nM
same,IC50,[3],52 nM
same,"remaining at 10 min, 0.5 µM",[4],80%
same,"remaining at 10 min, 0.5 µM",[5],84%
same,IC50,[6],36 nM
C[C@@H](c1nnc(-c2ccc(Cl)cc2)o1)[C@H]1CC[C@@H](c2ccnc3ccc(F)cc32)CC1,"remaining at 10 min, 0.5 µM",[1],41%
same,IC50,[2],239 nM
same,IC50,[3],348 nM
same,"remaining at 10 min, 0.5 µM",[4],23%
same,"remaining at 10 min, 0.5 µM",[5],68%
CCOCC(Nc1nnc(-c2ccc(OC)cc2)o1)[C@H]1CC[C@@H](c2ccnc3ccc(C(F)(F)F)cc32)CC1 (stereo partly specified),"remaining at 10 min, 0.5 µM",[1],41%
same,IC50,[2],13 nM
same,IC50,[3],57 nM
same,"remaining at 10 min, 0.5 µM",[4],53%
same,"remaining at 10 min, 0.5 µM",[5],60%
same,IC50,[6],96 nM
C[C@@H](c1ncc(-c2ccc(Cl)cc2)o1)[C@H]1CC[C@@H](c2ccnc3ccc(F)cc32)CC1,"remaining at 10 min, 0.5 µM",[1],78%
same,IC50,[2],495 nM
same,IC50,[3],631 nM
same,"remaining at 10 min, 0.5 µM",[4],62%
same,"remaining at 10 min, 0.5 µM",[5],97%
CCC(Nc1nnc(-c2ccc(OC)cc2)o1)[C@H]1CC[C@@H](c2ccnc3c(F)cc(F)cc32)CC1 (stereo partly specified),"remaining at 10 min, 0.5 µM",[1],8%
same,IC50,[2],3 nM
same,IC50,[3],36 nM
same,"remaining at 10 min, 0.5 µM",[4],52%
same,"remaining at 10 min, 0.5 µM",[5],54%
same,IC50,[6],14 nM
C[C@@H](c1ncc(-c2ccc(Cl)cc2)[nH]1)[C@H]1CC[C@@H](c2ccnc3ccc(F)cc32)CC1,"remaining at 10 min, 0.5 µM",[1],59%
same,IC50,[2],11 nM
same,IC50,[3],80 nM
same,"remaining at 10 min, 0.5 µM",[4],3%
same,"remaining at 10 min, 0.5 µM",[5],58%
COc1ccc(Nc2nnc([C@H](C)[C@H]3CC[C@@H](c4ccnc5ccc(F)cc54)CC3)o2)cc1,"remaining at 10 min, 0.5 µM",[1],2%
same,IC50,[2],165 nM
same,IC50,[3],451 nM
same,"remaining at 10 min, 0.5 µM",[4],0.4%
same,"remaining at 10 min, 0.5 µM",[5],18%
CCC(c1nc2ncc(Cl)cc2[nH]1)[C@H]1CC[C@@H](c2ccnc3ccc(C(F)(F)F)cc32)CC1 (stereo partly specified),half-life,[7],1 h
same,"remaining at 10 min, 0.5 µM",[1],57%
same,IC50,[2],2 nM
same,half-life,[8],0.9 h
same,IC50,Cytochrome P450 2C19,1130 nM
same,IC50,Cytochrome P450 2C9,242 nM
same,Papp,[9],263 ×10⁻⁶ cm/s
same,half-life,[10],1.78 h
same,IC50,Cytochrome P450 2D6,4280 nM
same,IC50,Cytochrome P450 3A4,1930 nM
same,Papp A→B,[11],11.3 ×10⁻⁶ cm/s
same,half-life,[12],0.683 h
same,half-life,[13],> 2 h
same,IC50,[3],3 nM
same,half-life,[14],> 2 h
same,IC50,Cytochrome P450 2C8,1470 nM
same,"remaining at 10 min, 0.5 µM",[4],81%
same,half-life,[15],0.35 h
same,AUC at 120 h,[16],43.6 µM·h
same,"remaining at 10 min, 0.5 µM",[5],81%
same,Papp,[17],238 ×10⁻⁶ cm/s
same,half-life,[18],1.58 h
same,IC50,Cytochrome P450 1A2,2550 nM
same,Papp B→A,[19],6.6 ×10⁻⁶ cm/s
same,half-life,[20],0.283 h
same,half-life,[21],1.75 h
same,IC50,[6],21 nM
